The values below come from PubChem BioAssay.

Each structure is given as a SMILES string. Unmarked numbers belong to inactive results. Inconclusive results are not listed. The source made the active and inactive calls.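 The calls were made as follows, unless noted: active = viability increase at or above a cutoff of the median across tested compounds plus 3 SD (cut at about 8.5% in these data, passing the limit was not always enough); inconclusive = some gains above the cutoff, reason not given; inactive = the rest.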

The nature of experiment [1]: S. cerevisiae growth inhibition in permissive medium (OD615), pilot counter-assay for S. cerevisiae lifespan shortening project, permissive growth control (AID 705;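 active = growth inhibition above 25% in both replicates, a cutoff set 3 SD above the mean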). The settings on record: OD615, 24 h, at 10 µM, stronger effect = higher value. In short, it runs like this: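 System – S. cerevisiae with engineered DeaD lifespan system · Buffer or medium – SC raffinose/galactose permissive medium · Schedule – cells pre-grown 4 h, then 24 h compound exposure, 30 °C humidified · Technique – culture turbidity as optical density at 615 nm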

Experiment [2] in a line: S. cerevisiae growth inhibition in restrictive medium, OD615, pilot screen, restrictive growth control, yeast lifespan reduction project (AID 706;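 active = growth inhibition above a set limit, 3 SD over mean compound inhibition, in both replicates, cut at about 43% in these data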;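 also: modified DeaD lifespan yeast strain shifted to restrictive glucose medium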). The note with it: OD615, 48 h, at 10 µM, stronger effect = higher value. In short, it runs like this:
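Material: engineered S. cerevisiae DeaD strain / Medium: glucose-based CSMM-D restrictive medium / Compound: single dose of 10 µM compound final, 0.25% DMSO / Timing: 4 h pre-incubation, 48 h exposure at 30 °C / Technique: OD615 absorbance reading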

Experiment [3] is described as follows: doxorubicin toxicity protection in MRP-1 cells – H69AR cells, CellTiter-Glo, duplicate, MRP-1 activator project, pilot screen (AID 807).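 Also: compound pretreatment 18-22 h then 72 h combined with doxorubicin; 0% = doxorubicin alone and 100% = vehicle without doxorubicin.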 The settings on record: H69AR viability with doxorubicin, CellTiter-Glo luminescence; at 10 µM; stronger effect = higher value. (In ATP-based viability assays light output follows the ATP content of the culture.)
Experiment [4] is described as follows: viability of HCT116 without oncogenic beta-catenin – human colon tumor cells, pilot screen (AID 823;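 active = cell viability at or below a set limit in both duplicate runs, the limit being the all-compound median minus 4 SD, cut at about 23% in these data, passing the limit was not always enough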;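 also: 0% = wells killed by 20 µM Hyamine and 100% = untreated DMSO cell wells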). The note with it: HCT116 beta-catenin knockout viability, CellTiter-Glo, 60 h; at 10 µM; stronger effect = lower value.
The nature of experiment [5]: viability of PTEN-null HCT116 cells – cell-based, HCT116 clonal line, CellTiter-Glo, pilot screen (AID 824;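 active = viability at or below 27.92% in each of two runs, the all-compound median minus 4 SD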;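 also: 0% = 20 µM Hyamine control and 100% = vehicle cell control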). The settings on record: HCT116 PTEN-deleted viability, 60 h, at 10 µM, stronger effect = lower value.
A short description of experiment [6]: RAM pathway blockade in budding yeast – dse1pr::URA3 reporter, 5-FOA selection, pilot screen (AID 869;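 active = inhibition over a set limit, the all-compound mean plus 3 SD, in both replicate runs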;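 also: 0% = DMSO wells with no growth and 100% = 10 µM 1-NA-PP1 with full growth; RAM network block rescues cells from 5-FOA so hits raise OD615 growth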). The settings on record: S. cerevisiae dse1pr::URA3 5-FOA growth, OD615, 2 d; at 10 µM; stronger effect = higher value; strain carries analog-sensitive mutant Cbk1 kinase.
A short description of experiment [7]: RAM signaling pathway blockade in yeast – S. cerevisiae, Pdr1DBD-CYC8 efflux-inhibited sensitized strain, primary screen (AID 1298;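 active = RAM network inhibition above 8.4% in each of two replicates, 3 SD over the compound average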;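 also: 0% = DMSO untreated cells without growth and 100% = 10 µM 1-NA-PP1 full growth; higher means more yeast growth rescued from 5-FOA killing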). The settings on record: S. cerevisiae cbk1-as DSE1-URA3 strain, 5-FOA growth OD615, 2 d; at 50 µM; stronger effect = higher value.

As usually defined, the viability is a read-out of living cells in per cent, often relative to untreated cells. In general, inhibition refers to the change of the read-out against control, counted positive when it falls. For the molecule `COc1ccc(C)cc1NC(=O)c1nnn(CCc2ccccc2)c1N`, the growth inhibition in experiment [1] was -5.25%; in experiment [2] it was -3.95%. Also, the viability increase in experiment [3] was -5.29%. The results for the viability in experiment [4] and in experiment [5] were 85.8% and 81.5%, respectively. Further, the inhibition in experiment [6] is 2.73%. Moreover, the RAM network inhibition in experiment [7] is 3.9%.
`COCC(C)NC(=O)c1ccc(N(C)C)cc1` (stereo unspecified): the growth inhibition in experiment [1] is 2.19%; in experiment [2], 8.57%. Further, the viability increase in experiment [3] is 2.2%. In addition, the values for the viability in experiment [4] and in experiment [5] were 104% and 94.5%, respectively. In addition, the inhibition in experiment [6] is 2.1%. In experiment [7], the RAM network inhibition is 0.51%.
Consider `CCc1cc(C(=O)COc2ccccc2F)c(O)cc1O`, for which the growth inhibition in experiment [1] is -11.9%; in experiment [2] it was 11.9%. The viability increase in experiment [3] is -2.43%. The viability in experiment [4] was 96.1%; in experiment [5], 99.5%. In experiment [6], the inhibition was -0.155%. Also, in experiment [7], the RAM network inhibition is -0.21%.
Turning to `Cc1ccc(C(C)C)c(OCc2nc(-c3nonc3N)no2)c1`, the growth inhibition was -13% in experiment [1] and -14.4% in experiment [2]. Moreover, the viability increase in experiment [3] was 8.48% (active). Besides, the viability in experiment [4] is 88.3%; in experiment [5], 81.2%. Moreover, the inhibition in experiment [6] was 1.71%. The RAM network inhibition in experiment [7] was 3.09%.
In the case of `CCC(CC)C(=O)NCc1ccccc1OC`, the figures for the growth inhibition in experiment [1] and in experiment [2] were 4.68% and -4.89%, respectively. Further, the viability increase in experiment [3] was -0.51%. In addition, the viability in experiment [4] was 99.1%; in experiment [5] it was 101%. Also, the inhibition in experiment [6] is 0.98%. Besides, in experiment [7], the RAM network inhibition is 2.02%.
For `O=C(c1cc(-c2ccc(Cl)c(Cl)c2)on1)N1CCCC1`, the growth inhibition was -5.55% in experiment [1] and 0.315% in experiment [2]. In experiment [3], the viability increase was 4.2%. The viability is 111% in experiment [4] and 102% in experiment [5]. Also, the inhibition in experiment [6] was 1.99%. In addition, in experiment [7], the RAM network inhibition was 1.27%.
`O=C(CSc1nc2c([nH]c3ccccc32)c(=O)n1-c1cccc(Cl)c1)N1CCOCC1`: the growth inhibition was -16.6% in experiment [1] and -12.8% in experiment [2]. In addition, in experiment [3], the viability increase was -3.3%. The viability in experiment [4] was 79.6%; in experiment [5] it was 79.9%. In addition, in experiment [6], the inhibition is 1.64%. For the same molecule, the RAM network inhibition in experiment [7] was 3.01%.
For `COc1ccc(OC)c2sc(NC(=O)c3ccc(Br)s3)nc12`, the growth inhibition was -1.73% in experiment [1] and -13% in experiment [2]. In experiment [3], the viability increase is -3.64%. For the same molecule, the viability in experiment [4] is 85.1%; in experiment [5] it was 59.5%. Further, the inhibition in experiment [6] is 2.71%. Also, in experiment [7], the RAM network inhibition is 2.69%.
Consider `Cc1ccc(-n2c3c(cc(C(=O)N4CCN(C)CC4)c2=O)C(=O)CC(C)(C)C3)cc1`, for which the growth inhibition is -21.9% in experiment [1] and -9.49% in experiment [2]. For the same molecule, the viability increase in experiment [3] was 0.41%. For the same molecule, the viability is 101% in experiment [4] and 96.6% in experiment [5]. Further, the inhibition in experiment [6] is 1.48%. Further, the RAM network inhibition in experiment [7] is 2.1%.
Consider `COC(=O)c1sc(NC(=O)C2CCCCC2C(=O)O)c(C(=O)OC)c1C` (stereo unspecified), for which the growth inhibition in experiment [1] was -5.95%; in experiment [2], 0.13%. Further, the viability increase in experiment [3] was -2.78%. The viability was 104% in experiment [4] and 94.6% in experiment [5]. For the same molecule, the inhibition in experiment [6] is 2.49%. In experiment [7], the RAM network inhibition is 6.27%.
As to `O=S(=O)(c1cccc2cccnc12)N1CCN(Cc2ccc3c(c2)OCO3)CC1`, the results for the growth inhibition in experiment [1] and in experiment [2] were -7.45% and -17.5%, respectively. Moreover, in experiment [3], the viability increase was -0.35%. Also, the figures for the viability in experiment [4] and in experiment [5] were 84.3% and 92.2%, respectively. The inhibition in experiment [6] was 1.28%. Further, the RAM network inhibition in experiment [7] was 0.52%.
`COc1ccc(Cl)cc1NC(=O)c1cnc2sccn2c1=O`: the growth inhibition in experiment [1] is -6.94%; in experiment [2] it was 9.97%. For the same molecule, the viability increase in experiment [3] was -5.14%. Besides, the viability in experiment [4] was 82.9%; in experiment [5], 82.6%. Further, in experiment [6], the inhibition is 4.45%. The RAM network inhibition in experiment [7] was 6.59%.
With `CCOC(=O)c1ccc2c(c1)NC(=O)C(N1CCN(c3ccc(OC)cc3)CC1)S2` (stereo unspecified), the growth inhibition in experiment [1] was 0.455%; in experiment [2], -5.2%. Moreover, the viability increase in experiment [3] is -7.1%. Further, the viability in experiment [4] was 74.6%; in experiment [5], 51.8%. For the same molecule, the inhibition in experiment [6] is 4.31%. Moreover, in experiment [7], the RAM network inhibition was 6.45%.
For `Cc1ccc(NC(=O)CSc2nnc(Cc3cccn3C)n2-c2ccc(F)cc2)c(C)c1`, the growth inhibition in experiment [1] was 4.68%; in experiment [2], 8.61%. For the same molecule, in experiment [3], the viability increase is -3.99%. Besides, the viability in experiment [4] is 93.2%; in experiment [5] it was 81.2%. In addition, the inhibition in experiment [6] is 2.25%. Further, the RAM network inhibition in experiment [7] is 2.03%.
For the molecule `CCOC(=O)c1ccn(-c2nc(-c3ccco3)cc(C(F)(F)F)n2)n1`, the growth inhibition in experiment [1] was -8.11%; in experiment [2], 6.16%. Also, in experiment [3], the viability increase was 1.27%. The viability was 106% in experiment [4] and 97.8% in experiment [5]. Also, the inhibition in experiment [6] is -0.505%. Also, the RAM network inhibition in experiment [7] was 4.89%.
Consider `CCCCn1nc(NC(=O)c2cccs2)c2cc3ccccc3nc21`, for which the results for the growth inhibition in experiment [1] and in experiment [2] were -22.7% and -8.93%, respectively. The viability increase in experiment [3] was 1.45%. The viability in experiment [4] was 54.6%; in experiment [5], 48.3%. For the same molecule, the inhibition in experiment [6] is 0.55%. The RAM network inhibition in experiment [7] was 4.61%.
Consider `O=C1Nc2ccccc2C(O)(C(=O)NCc2ccco2)N1c1ccccc1` (stereo unspecified), for which the growth inhibition in experiment [1] was -5.44%; in experiment [2] it was 1.25%. For the same molecule, the viability increase in experiment [3] is -1.5%. Also, the viability in experiment [4] is 108%; in experiment [5], 98.7%. In experiment [6], the inhibition was 0.96%. Besides, the RAM network inhibition in experiment [7] was 1.15%.
For `CCOC(=O)N1CCN(c2cc(C)nc3nc(C)nn23)CC1`, the values for the growth inhibition in experiment [1] and in experiment [2] were -11.9% and -9.88%, respectively. For the same molecule, the viability increase in experiment [3] is -1.28%. Further, the viability in experiment [4] is 105%; in experiment [5], 97.1%. For the same molecule, the inhibition in experiment [6] was 3.44%. Further, in experiment [7], the RAM network inhibition was 2.21%.
